Columns and labels:
[1] = tested on: MCF-7 cells; assay: MTT cell viability assay; type: cell-based; settings: Homo sapiens, MCF7, 48 h, read-out: MCF-7 IC50
In short: (§1)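 MCF-7 or HepG2 cells were seeded at 8000–9000 cells/well. After 10 h they were exposed to test compound (0.1–80 μM) for 48 h at 37 °C in a humidified CO2 incubator. Medium was replaced with MTT (from a 5 mg/mL PBS pH 7.4 stock) in DMEM for 4–5 h. Formazan was dissolved in DMSO and absorbance read at 570/590 nm. Percent viability was used to derive IC50, with mean ± SD of n = 3 and paclitaxel as positive control.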

[2] = tested on: HepG2 cells; assay: MTT cell viability assay; type: cell-based; settings: Homo sapiens, HepG2, 48 h, read-out: HepG2 IC50
In short: as §1

[3] = target: T1, MARK4 (Homo sapiens, UniProt Q96L34); assay: MARK4 enzyme inhibition assay; type: biochemical
T1 sequence (Q96L34 1-752): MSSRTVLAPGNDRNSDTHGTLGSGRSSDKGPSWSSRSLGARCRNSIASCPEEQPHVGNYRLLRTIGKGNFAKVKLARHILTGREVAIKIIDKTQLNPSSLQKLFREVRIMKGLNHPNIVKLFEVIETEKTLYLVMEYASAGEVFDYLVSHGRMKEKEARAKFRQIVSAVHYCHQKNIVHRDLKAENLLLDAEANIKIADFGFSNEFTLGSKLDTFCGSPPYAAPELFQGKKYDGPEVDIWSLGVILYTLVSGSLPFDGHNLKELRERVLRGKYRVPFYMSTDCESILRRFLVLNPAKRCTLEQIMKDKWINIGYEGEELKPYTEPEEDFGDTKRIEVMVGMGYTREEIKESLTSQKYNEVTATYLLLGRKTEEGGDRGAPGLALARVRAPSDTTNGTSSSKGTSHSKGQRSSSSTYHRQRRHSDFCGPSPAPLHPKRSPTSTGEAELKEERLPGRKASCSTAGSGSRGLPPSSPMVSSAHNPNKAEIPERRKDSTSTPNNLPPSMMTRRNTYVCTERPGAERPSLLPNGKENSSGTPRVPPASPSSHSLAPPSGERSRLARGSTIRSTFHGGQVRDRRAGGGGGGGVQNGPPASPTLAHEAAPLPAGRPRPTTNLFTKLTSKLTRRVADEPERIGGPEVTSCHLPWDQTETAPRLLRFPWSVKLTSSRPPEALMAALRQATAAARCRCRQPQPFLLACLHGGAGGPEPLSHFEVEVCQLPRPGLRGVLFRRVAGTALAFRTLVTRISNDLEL

[4] = tested on: HepG2 cells; assay: Estimation of ROS production; type: cell-based, human; settings: HepG2, IC50 dose, 5–6 h, vs vehicle control
In short: (§2)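 MCF-7 or HepG2 cells were plated at 2.5 × 10^5 cells/well, treated next day for 5–6 h, with H2O2 as positive control. They were loaded with 10 μM DCFDA for 30 min at 37 °C in the dark, then trypsinized and pelleted. DCF fluorescence was read by spectrofluorimeter (ex 485, em 500–550 nm). Measurements were triplicate, with unpaired t-test against vehicle control.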

[5] = tested on: HepG2 cells; assay: Apoptosis assay; type: cell-based, human; settings: IC50 dose, 10 h, Annexin-V/PI
In short: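 HepG2 cells were seeded at 2.5 × 10^5 cells/well in six-well plates and grown to 80% confluency. They were treated for 10 h at 37 °C, with media-only controls. Cells were trypsinized, washed three times with PBS and stained with FITC-Annexin-V and PI in Annexin binding buffer. About 10,000 events per sample were acquired by flow cytometry. Measurements were duplicate ± SD, with unpaired t-test against vehicle control.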

[6] = tested on: HEK293 cells; assay: MTT cell viability assay, noncancerous cells; type: cell-based, human; settings: up to 100 μM, 48 h
In short: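 HEK293 cells were exposed to increasing test compound concentrations for 48 h. Viability was expressed as viable cells as a percentage of untreated control. Data are mean ± SD, n = 3.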

[7] = tested on: MCF-7 cells; assay: Estimation of ROS production; type: cell-based, human; settings: MCF-7, IC50 dose, 5–6 h, vs vehicle control
In short: as §2

Row | Structure (SMILES) | IC50 [1] [µM] | IC50 [2] [µM] | IC50 [3] [µM] | DCF fluorescence (level of ROS production) [4] | MARK4 inhibition at a single dose ([3]; single dose of 20 μM, initial screening) | apoptosis induced, % of HepG2 cells [5] [%] | viability of noncancerous cells (HEK293) [6] | DCF fluorescence (level of ROS production) [7]
1 | Cc1ncc([N+](=O)[O-])n1C(=NO)c1ccccc1 [Compound 4a, N-[(2-Methyl-5-nitro-1H-imidazol-1-yl)(phenyl)methylidene]hydroxylamine] | 37.3 | 38.5 | > 20 |  |  |  |  | 
2 | COc1ccc(C(=NO)n2c([N+](=O)[O-])cnc2C)cc1 [Compound 4b, N-[(4-Methoxyphenyl)(2-methyl-5-nitro-1H-imidazol-1-yl)methylidene]hydroxylamine] | 34.4 | 32.7 | > 20 |  |  |  |  | 
3 | Cc1ccc(C(=NO)n2c([N+](=O)[O-])cnc2C)cc1 [Compound 4c, N-[(2-Methyl-5-nitro-1H-imidazol-1-yl)(4-methylphenyl)methylidene]hydroxylamine] | 32.5 | 33.2 | > 20 |  |  |  |  | 
4 | CCOc1ccc(C(=NO)n2c([N+](=O)[O-])cnc2C)cc1 [Compound 4d, N-[(4-Ethoxyphenyl)(2-methyl-5-nitro-1H-imidazol-1-yl)methylidene]hydroxylamine] | 33.3 | 35.4 | > 20 |  |  |  |  | 
5 | CCc1ccc(C(=NO)n2c([N+](=O)[O-])cnc2C)cc1 [Compound 4e, N-[(4-Ethylphenyl)(2-methyl-5-nitro-1H-imidazol-1-yl)methylidene]hydroxylamine] | 23.3 | 21.5 | 18.5 |  |  |  |  | 
6 | Cc1ncc([N+](=O)[O-])n1C(=NO)c1ccc(Cl)cc1 [Compound 4f, N-[(4-Chlorophenyl)(2-methyl-5-nitro-1H-imidazol-1-yl)methylidene]hydroxylamine] | 28.8 | 24.8 | > 20 |  |  |  |  | 
7 | Cc1ncc([N+](=O)[O-])n1C(=NO)c1ccc([N+](=O)[O-])cc1 [Compound 4g, N-[(2-Methyl-5-nitro-1H-imidazol-1-yl)(4-nitrophenyl)methylidene]hydroxylamine] | 22.5 | 25.3 | 16.2 |  |  |  |  | 
8 | Cc1ncc([N+](=O)[O-])n1C(=NO)c1ccccc1C(F)(F)F [Compound 4h, N-{(2-Methyl-5-nitro-1H-imidazol-1-yl)[2-(trifluoromethyl)phenyl]methylidene}hydroxyl Amine] | 3.74 | 5.99 | 1.47 | decreases | significant inhibition | 20.8 | did not affect the viability | decreases

Reference: publication PMC7495461 (ACS Omega, 2020)
